Measurements taken from ChEMBL document CHEMBL6115053, “Optimization and Characterization of N-Acetamide Indoles as Antimalarials That Target PfATP4” (J Med Chem, 2025).
In brackets after ≈: the same amount, converted by molar mass. Activity calls are given as the source filed them. The calls are words filed in the database; no cut-off is given here.

Legend:
Plasmodium falciparum [1] = assay: Antiplasmodial activity against asexual Plasmodium falciparum 3D7 infected in human […] cells assessed as reduction in parasite growth measured for 72 hrs by LDH assay; assay type: functional, organism-based; settings: 3D7, 72 h
HepG2 = assay: Cytotoxicity against human HepG2 cells assessed as inhibition of cell growth incubated for 48 hrs by celltiterglo assay; assay type: toxicity, cell-based; settings: hepg2, 48 h
[2] = Aqueous solubility in PBS buffer at pH 7.4; assay type: physicochemical
[3] = Metabolic stability in human liver microsome assessed as intrinsic clearance; assay type: ADME; settings: microsomes
[4] = Metabolic stability in rat hepatocyte […] assessed as intrinsic clearance measured per 10^6 cells; assay type: ADME, cell-based; settings: hepatocytes
[5] = Lipophilicity, logD of compound at pH 7.4 by shake-flask method; assay type: physicochemical; settings: buffer
[6] = Metabolic stability in mouse liver microsome assessed as intrinsic clearance; assay type: ADME; settings: microsomes
Plasmodium falciparum [7] = assay: Antimalarial activity against synchronized-ring stage Plasmodium falciparum 3D7 assessed as reduction in parasitemia at 10 times EC50 measured at 72 hrs post-treatment by LDH assay; assay type: functional, organism-based
Procedure, shortened: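 Parasite reduction ratio assay in P. falciparum 3D7 with an LDH read-out. Means and SDs were taken from three replicate experiments.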

Plasmodium falciparum [8] = assay: Antiplasmodial activity against Plasmodium falciparum 3D7 infected in RBC assessed as reduction in parasite growth measured for 8 hrs by Giemsa-staining based microscopic analysis; assay type: functional, organism-based
Procedure, shortened: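 Giemsa-stained thin smears were read at 8 h and the percentages of extracellular and intracellular parasites counted, compared with untreated parasites at 0 h.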

SMILES	EC50 (Plasmodium falciparum [1]) [µM]	CC50 (HepG2) [µM]	further results
Cn1ccc(-c2ccc3ccn(CC(=O)Nc4ccccc4Cl)c3c2)n1	> 10	–	–
Cc1cccc(NC(=O)Cn2ccc3ccc(-c4nnc(C)o4)cc32)c1	2.8	> 40	–
Cn1cc(-c2ccc3ccn(CC(=O)Nc4ccccc4Cl)c3c2)c(C(F)(F)F)n1	0.043	> 40	solubility kinetic [2]: 2.5 µM (≈ 1.08 µg/mL); intrinsic clearance (CLint) [3]: 488 µL/min/mg; intrinsic clearance (CLint) [4]: 92 uL/min/10^6 cells; logD [5]: 4.7
Cc1nnc(-c2ccc3ccn(CC(=O)Nc4cccc(F)c4Cl)c3c2)o1	1.33	> 40	–
Cn1cc(-c2cc3c(ccn3CC(=O)Nc3ccccc3Cl)cn2)cn1	8.45	> 40	–
COc1ccccc1NC(=O)Cn1ccc2ccc(-c3nnc(C)o3)cc21	> 10	–	–
CC(C)c1nnc(-c2ccc3ccn(CC(=O)Nc4ccccc4Cl)c3c2)o1	> 10	–	–
Cc1ccc(-c2ccc3ccn(CC(=O)Nc4ccccc4Cl)c3c2)s1	> 10	–	–
COc1cc(NC(=O)Cn2ccc3ccc(-c4cnn(C)c4)cc32)cc(OC)c1OC	0.385	> 40	solubility kinetic [2]: 4.6 µM (≈ 1.93 µg/mL); intrinsic clearance (CLint) [3]: 95 µL/min/mg; intrinsic clearance (CLint) [4]: 4.6 uL/min/10^6 cells; logD [5]: 3.5
Cc1nnc(-c2ccc3ccn(CC(=O)Nc4ccccn4)c3c2)o1	4.78	> 40	–
O=C(Cn1ccc2ccc(-c3nnc(C(F)(F)F)o3)cc21)Nc1ccccc1Cl	> 10	–	–
Cc1nnc(-c2ccc3ccn(CC(=O)Nc4ccccc4C#N)c3c2)o1	3.48	> 40	–
O=C(Cn1ccc2ccc(-c3cnn(C(F)F)c3)cc21)Nc1ccccc1Cl	1.5	> 40	–
Cc1nnc(-c2ccc3ccn(CC(=O)Nc4ccccc4C(F)(F)F)c3c2)o1	3.1	> 40	–
Cn1cc(-c2ccc3c(F)cn(CC(=O)Nc4ccccc4Cl)c3c2)cn1	0.33	> 40	–
Cc1cc(-c2ccc3ccn(CC(=O)Nc4ccccc4Cl)c3c2)cnn1	3.65	–	–
Cc1nnc(-c2ccc3ccn(CC(=O)Nc4cc(F)ccc4F)c3c2)o1	1.25	> 40	–
Cc1nnc(-c2ccc3ccn(CC(=O)Nc4ccc(C#N)cc4)c3c2)o1	> 10	–	–
COc1cc(NC(=O)Cn2ccc3ccc(-c4nnc(C)o4)cc32)cc(OC)c1	1.18	> 40	–
Cc1ccc(NC(=O)Cn2ccc3ccc(-c4nnc(C)o4)cc32)cc1	5.35	> 40	–
Cc1nnc(-c2ccc3ccn(CC(=O)N(C)c4ccccc4)c3c2)o1	> 10	–	–
O=C(Cn1ccc2ccc(-c3cnn(C(F)(F)F)c3)cc21)Nc1ccccc1Cl	> 10	–	–
COc1cc(NC(=O)Cn2ccc3ccc(-c4cn(C)nc4C)cc32)cc(OC)c1OC	0.1	> 40	solubility kinetic [2]: 8.6 µM (≈ 3.74 µg/mL); intrinsic clearance (CLint) [3]: 105 µL/min/mg; intrinsic clearance (CLint) [6]: 207 µL/min/mg; intrinsic clearance (CLint) [4]: 11 uL/min/10^6 cells; logD [5]: 3.2
Cc1n[nH]c(C)c1-c1ccc2ccn(CC(=O)Nc3ccccc3Cl)c2c1	3.6	> 40	–
Cc1cc(-c2ccc3ccn(CC(=O)Nc4ccccc4Cl)c3c2)ccn1	2.83	–	–

SMILES	EC50 (Plasmodium falciparum [1]) [µM]	CC50 (HepG2) [µM]	further results
Cc1nnc(-c2ccc3ccn(CC(=O)Nc4cccc(C(F)(F)F)c4)c3c2)o1	0.615	> 40	–
Cc1cn(CC(=O)Nc2ccccc2Cl)c2cc(-c3cnn(C)c3)ccc12	0.868	> 40	–
Cc1nnc(-c2ccc3ccn(CC(=O)Nc4ccccc4C)c3c2)o1	1.18	–	–
Cc1nnc(-c2ccc3ccn(CC(=O)Nc4cccc(F)c4)c3c2)o1	1.45	> 40	–
Cc1cc2ccc(-c3cnn(C)c3)cc2n1CC(=O)Nc1ccccc1Cl	–	> 40	–
CC(C(=O)Nc1ccccc1Cl)n1ccc2ccc(-c3cnn(C)c3)cc21 (centres undefined)	–	> 40	–
COc1cccc(NC(=O)Cn2ccc3ccc(-c4nnc(C)o4)cc32)c1	3.6	> 40	–
Cc1nn(C)c(C)c1-c1ccc2ccn(CC(=O)Nc3ccccc3Cl)c2c1	0.31	> 40	–
Cc1nnc(-c2ccc3ccn(CC(=O)Nc4ccc(Cl)cc4)c3c2)o1	4.47	> 40	–
Cc1nn(C)cc1-c1ccc2ccn(CC(=O)Nc3ccccc3Cl)c2c1	0.23	> 40	–
Cc1nnc(-c2ccc3ccn(CC(=O)Nc4c(F)cccc4F)c3c2)o1	1.65	> 40	–
CC(C)n1cc(-c2ccc3ccn(CC(=O)Nc4ccccc4Cl)c3c2)cn1	> 10	–	–
Cc1nnc(-c2ccc3ccn(CC(=O)Nc4cccc(C#N)c4)c3c2)o1	0.99	> 40	–
CCN(CC)CCCC(C)Nc1ccnc2cc(Cl)ccc12 (centres undefined)	–	–	Activity (Plasmodium falciparum [7]): Active; Activity (Plasmodium falciparum [8]): Active
COc1ccc(NC(=O)Cn2ccc3ccc(-c4nnc(C)o4)cc32)cc1	7.8	> 40	–
Cc1nnc(-c2ccc3ccn(CC(=O)Nc4ccccc4)c3c2)o1	1.63	> 40	–
Cc1nnc(-c2ccc3ccn(CC(=O)Nc4cccnc4Cl)c3c2)o1	1.17	> 40	solubility kinetic [2]: 73 µM (≈ 26.8 µg/mL); intrinsic clearance (CLint) [3]: 57 µL/min/mg; intrinsic clearance (CLint) [4]: 27 uL/min/10^6 cells; logD [5]: 2.1
COc1cc(NC(=O)Cn2cc(Cl)c3cc(F)c(-c4cn(C)nc4C)cc32)cc(OC)c1OC	0.108	> 40	solubility kinetic [2]: 2.5 µM (≈ 1.22 µg/mL); intrinsic clearance (CLint) [3]: 64 µL/min/mg; intrinsic clearance (CLint) [6]: 73 µL/min/mg; intrinsic clearance (CLint) [4]: 5.7 uL/min/10^6 cells; logD [5]: 4.8
Cc1nnc(-c2ccc3ccn(CC(=O)Nc4ccc(C(F)(F)F)cc4)c3c2)o1	2.1	> 40	–
Cn1cc(-c2ccc3c(Br)cn(CC(=O)Nc4ccccc4Cl)c3c2)cn1	0.165	> 40	–
Cc1c(-c2ccc3ccn(CC(=O)Nc4ccccc4Cl)c3c2)cnn1C	0.248	> 40	–
Cc1nnc(-c2ccc3ccn(CC(=O)Nc4ccncc4Cl)c3c2)o1	7.13	> 40	–
Cc1nnc(-c2ccc3ccn(CC(=O)Nc4ccncc4)c3c2)o1	4.68	> 40	–
O=C(Cn1ccc2ccc(-c3cnn(-c4ccccc4)c3)cc21)Nc1ccccc1Cl	> 10	–	–
Cc1nnc(-c2ccc3ccn(CC(=O)Nc4ccc(F)cc4)c3c2)o1	3.8	> 40	–

SMILES	EC50 (Plasmodium falciparum [1]) [µM]	CC50 (HepG2) [µM]	further results
Cc1nnc(-c2ccc3ccn(CC(=O)Nc4cc(F)ccc4Cl)c3c2)o1	0.683	> 40	–
COc1ccc(NC(=O)Cn2ccc3ccc(-c4nnc(C)o4)cc32)cc1OC	1.55	> 40	–
Cn1cc(-c2ccc3ncn(CC(=O)Nc4ccccc4Cl)c3c2)cn1	> 10	–	–
Cc1ncc(-c2ccc3ccn(CC(=O)Nc4ccccc4Cl)c3c2)s1	1.9	> 40	–
Cc1nnc(-c2ccc3ccn(CC(=O)Nc4cc(F)cc(F)c4)c3c2)o1	1.18	> 40	–
Cn1cc(-c2ccc3ccn(CC(=O)Nc4ccccc4Cl)c3n2)cn1	1.53	> 40	solubility kinetic [2]: 2.5 µM (≈ 0.915 µg/mL); intrinsic clearance (CLint) [3]: 458 µL/min/mg; intrinsic clearance (CLint) [4]: 92 uL/min/10^6 cells; logD [5]: 3.3
Cc1cccc(-c2ccc3ccn(CC(=O)Nc4ccccc4Cl)c3c2)c1	1.11	> 40	–
O=C(Cn1ccc2ccc(-c3cnn(CC(F)(F)F)c3)cc21)Nc1ccccc1Cl	> 10	–	–
CCc1nc(N)nc(N)c1-c1ccc(Cl)cc1	–	–	Activity (Plasmodium falciparum [7]): Active
Cc1nnc(-c2ccc3ccn(CC(=O)Nc4cc(Cl)cc(Cl)c4)c3c2)o1	3.88	> 40	–
Cn1cc(-c2ccc3c(Cl)cn(CC(=O)Nc4ccccc4Cl)c3c2)cn1	0.138	> 40	solubility kinetic [2]: < 2.5 µM; intrinsic clearance (CLint) [3]: 65 µL/min/mg; intrinsic clearance (CLint) [6]: 177 µL/min/mg; intrinsic clearance (CLint) [4]: 29 uL/min/10^6 cells; logD [5]: 4.6
Cc1nnc(-c2ccc3ccn(CC(=O)Nc4cccc(Cl)c4)c3c2)o1	0.898	> 40	–
Cc1ccc(-c2ccc3ccn(CC(=O)Nc4ccccc4Cl)c3c2)cc1	> 10	–	–
Cc1nnc(-c2ccc3ccn(CC(=O)Nc4cccnc4)c3c2)o1	4.25	> 40	–
Cn1cc(-c2ccc3cnn(CC(=O)Nc4ccccc4Cl)c3c2)cn1	> 10	–	–
Cn1cc(-c2cnc3ccn(CC(=O)Nc4ccccc4Cl)c3c2)cn1	> 10	–	–
Cc1nnc(-c2ccc3ccn(CC(=O)Nc4cccc(Cl)c4Cl)c3c2)o1	1.33	> 40	–
Cc1noc(-c2ccc3ccn(CC(=O)Nc4ccccc4Cl)c3c2)n1	> 10	–	–
Cc1nnc(-c2ccc3ccn(CC(=O)Nc4ccccc4F)c3c2)o1	2.1	> 40	–
CCn1cc(-c2ccc3ccn(CC(=O)Nc4ccccc4Cl)c3c2)cn1	> 10	> 40	–
COc1cc(NC(=O)Cn2cc(Cl)c3ccc(-c4cn(C)nc4C)cc32)cc(OC)c1OC	0.022	–	–
COc1cc(NC(=O)Cn2cc(Cl)c3ccc(-c4cnn(C)c4)cc32)cc(OC)c1OC	0.049	> 40	solubility kinetic [2]: 2.5 µM (≈ 1.14 µg/mL); intrinsic clearance (CLint) [3]: 15 µL/min/mg; intrinsic clearance (CLint) [6]: 53 µL/min/mg; intrinsic clearance (CLint) [4]: < 1 uL/min/10^6 cells; logD [5]: 4.2
Cc1ccc(-c2ccc3ccn(CC(=O)Nc4ccccc4Cl)c3c2)cn1	> 10	–	–
O=C(Cn1ccc2ccc(-c3nnco3)cc21)Nc1ccccc1Cl	> 10	–	–
